This note sets out measurements from ChEMBL document CHEMBL3526081 (Drug Metab Dispos, 2011).

SMILES strings stand for the structures.

Data set [1] in a line: Drug level in cynomolgus monkey liver microsomes treated with 100 uM cinobufagin at 37 degC after 30 mins by UFLC-ESI-MS analysis in presence of NADPH-generating system. As to conditions: 0.5 h. Type of data set: ADME, Macaca fascicularis. Summed up:
(§1)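 Liver microsomes (0.3 mg protein/ml) incubated with 100 µM substrate at 37°C for 30 min, in 100 mM potassium phosphate pH 7.4 with NADPH-generating system (1 mM NADP+, 10 mM glucose 6-phosphate, 1 unit/ml G6PDH, 4 mM MgCl2). Acetonitrile ≤1% final. Stopped with ice-cold acetonitrile and centrifuged. Metabolites identified by UFLC-ESI-MS and quantified by UFLC-DAD at 294 nm against authentic standard curves.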
On the technique in general: Liver microsomes are vesicles of endoplasmic reticulum, rich in cytochrome P450 enzymes.

Data set [2] has as its target Cytochrome P450 2C19 (Homo sapiens, UniProt P33261). Put plainly: Drug level in human recombinant CYP2C19 expressed in insect cells coexpressing NADPH-P450 reductase measured per pmol of enzyme treated with 100 uM cinobufagin at 37 degC after 30 mins by UFLC-DAD-ESI-MS analysis. Type of data set: ADME. The note with it: 0.5 h.
Data set [3] has as its target T1, Cytochrome P450 2C8 (Homo sapiens, UniProt P10632).
T1 sequence (P10632 whole entry): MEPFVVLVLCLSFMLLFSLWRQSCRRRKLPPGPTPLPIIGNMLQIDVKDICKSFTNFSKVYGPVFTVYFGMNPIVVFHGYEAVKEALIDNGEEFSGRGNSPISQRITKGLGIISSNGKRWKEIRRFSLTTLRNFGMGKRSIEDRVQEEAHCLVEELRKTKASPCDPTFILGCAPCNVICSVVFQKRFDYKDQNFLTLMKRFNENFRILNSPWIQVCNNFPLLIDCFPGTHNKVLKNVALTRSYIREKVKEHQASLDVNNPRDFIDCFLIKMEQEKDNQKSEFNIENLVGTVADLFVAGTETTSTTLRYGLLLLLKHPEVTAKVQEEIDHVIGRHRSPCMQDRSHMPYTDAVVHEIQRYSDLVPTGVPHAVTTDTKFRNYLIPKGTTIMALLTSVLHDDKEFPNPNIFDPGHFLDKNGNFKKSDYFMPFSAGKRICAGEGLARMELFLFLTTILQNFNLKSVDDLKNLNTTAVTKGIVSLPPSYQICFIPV
In words: Drug level in human recombinant CYP2C8 expressed in insect cells coexpressing NADPH-P450 reductase measured per pmol of enzyme treated with 50 uM cinobufagin at 37 degC after 30 mins by UFLC-DAD-ESI-MS analysis. The note with it: 0.5 h.

The target in data set [4] is Cytochrome P450 2D6 (Homo sapiens, UniProt P10635). In words: Drug level in human recombinant CYP2D6 expressed in insect cells coexpressing NADPH-P450 reductase measured per pmol of enzyme treated with 50 uM cinobufagin at 37 degC after 30 mins by UFLC-DAD-ESI-MS analysis. The note with it: 0.5 h.
The subject of data set [5] is Liver microsome. In words: Drug level in beagle dog liver microsomes treated with 100 uM cinobufagin at 37 degC after 30 mins by UFLC-ESI-MS analysis in presence of NADPH-generating system. Type of data set: ADME, Canis lupus familiaris. As to conditions: 0.5 h. The method, boiled down: as §1
The test system of data set [6] is Liver microsome. In words: Retention time in Sprague-Dawley rat liver microsomes treated with 100 uM cinobufagin at 37 degC after 30 mins by UFLC-DAD-ESI-MS analysis. Type of data set: ADME. As to conditions: 0.5 h. The method, boiled down: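 Male Sprague-Dawley rat microsomes (0.3 mg/ml) were incubated with CB (100 µM) at 37°C for 30 min, with and without NADPH-generating system. Separation was on an ODS column at 40°C using an acetonitrile/0.5% formic acid water gradient at 0.4 ml/min, with DAD detection at 294 nm plus ESI-MS.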

A short description of data set [7]: Drug level in Swiss-Hauschka (ICR) mouse liver microsomes treated with 100 uM cinobufagin at 37 degC after 30 mins by UFLC-ESI-MS analysis in presence of NADPH-generating system. As to conditions: 0.5 h. It counts as ADME. Summed up: as §1
The target in data set [8] is Cytochrome P450 2C9 (Homo sapiens, UniProt P11712). In words: Drug level in human recombinant CYP2C9 expressed in insect cells coexpressing NADPH-P450 reductase measured per pmol of enzyme treated with 50 uM cinobufagin at 37 degC after 30 mins by UFLC-DAD-ESI-MS analysis. As to conditions: 0.5 h.
The target in data set [9] is Cytochrome P450 2E1 (Homo sapiens, UniProt P05181). In words: Drug level in human recombinant CYP2E1 expressed in insect cells coexpressing NADPH-P450 reductase measured per pmol of enzyme treated with 50 uM cinobufagin at 37 degC after 30 mins by UFLC-DAD-ESI-MS analysis. The note with it: 0.5 h.
Data set [10] in a line: Drug metabolism in Swiss-Hauschka (ICR) mouse liver microsomes assessed as 1alpha-hydroxylcinobufagin formation at 100 uM at 37 degC after 30 mins by UFLC-ESI-MS analysis in presence of 10 uM sulfaphenazole CYP2C9 inhibitor. It counts as ADME. As to conditions: 0.5 h. Summed up: (§2)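 Chemical inhibition: selective P450 inhibitors (furafylline, sulfaphenazole, ketoconazole) added to liver microsome incubations in 100 mM potassium phosphate pH 7.4 with NADPH-generating system at 37°C. Hydroxylated metabolite formation quantified by UFLC at 294 nm against standards. Mean ± S.D. of three experiments in duplicate.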

A short description of data set [11]: Drug metabolism in Colony-bred Chinese Bama minipig liver microsomes assessed as 1alpha-hydroxylcinobufagin formation at 100 uM at 37 degC after 30 mins by UFLC-ESI-MS analysis in presence of 1 uM ketoconazole CYP3A4 inhibitor. It counts as ADME, Sus scrofa. The note with it: pig, 0.5 h. The method, boiled down: as §2
Data set [12] is described as follows: Drug metabolism in Colony-bred Chinese Bama minipig liver microsomes assessed as 1alpha-hydroxylcinobufagin formation at 100 uM at 37 degC after 30 mins by UFLC-ESI-MS analysis. Type of data set: ADME, Sus scrofa. The note with it: pig, 0.5 h, read-out: Km(app). The method, boiled down:
as §1

Data set [13] relates to Liver microsome. Put plainly: Drug metabolism in human liver microsomes assessed as 1alpha-hydroxylcinobufagin formation at 100 uM at 37 degC after 30 mins by UFLC-ESI-MS analysis in presence of 50 uM clomethiazole CYP2E1 inhibitor. Type of data set: ADME. The note with it: 0.5 h. The method, boiled down:
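Pooled human liver microsomes (10 donors, both sexes) in 100 mM potassium phosphate pH 7.4 were incubated with CB and a selective P450 inhibitor. Reaction was started with NADPH-generating system after 3 min preincubation at 37°C and stopped with ice-cold acetonitrile. Hydroxylated products were quantified by UFLC-DAD at 294 nm; three experiments in duplicate.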

A short description of data set [14]: Drug metabolism in cynomolgus monkey liver microsomes assessed as 1alpha-hydroxylcinobufagin formation at 100 uM at 37 degC after 30 mins by UFLC-ESI-MS analysis in presence of NADPH-generating system. The note with it: 0.5 h. Type of data set: ADME, Macaca fascicularis. Summed up: as §1
The subject of data set [15] is Liver microsome. Put plainly: Drug metabolism in human liver microsomes assessed as 1alpha-hydroxylcinobufagin formation at 100 uM at 37 degC after 30 mins […] in presence of 10 uM sulfaphenazole CYP2C9 inhibitor. It counts as ADME. The note with it: 0.5 h.
Data set [16] relates to Liver microsome. Put plainly: Ratio of Vmax/Km in beagle dog liver microsomes assessed as 5beta-hydroxylcinobufaginn formation at 100 uM […] by UFLC-ESI-MS analysis. It counts as ADME, Canis lupus familiaris. As to conditions: 0.5 h.
In data set [17] the test system is Liver microsome. Put plainly: Drug metabolism in human liver microsomes assessed as 1alpha-hydroxylcinobufagin formation per mg of protein at 100 uM at 37 degC […] by UFLC-ESI-MS analysis. As to conditions: 0.5 h. Type of data set: ADME.
Data set [18] relates to Liver microsome. In words: Drug metabolism in beagle dog liver microsomes assessed as 5beta-hydroxylcinobufaginn formation at 100 uM at 37 degC after 30 mins by UFLC-ESI-MS analysis. Type of data set: ADME, Canis lupus familiaris. As to conditions: 0.5 h, read-out: Km(app). Summed up: as §1

Sequence of Cytochrome P450 2C9 (P11712 whole entry): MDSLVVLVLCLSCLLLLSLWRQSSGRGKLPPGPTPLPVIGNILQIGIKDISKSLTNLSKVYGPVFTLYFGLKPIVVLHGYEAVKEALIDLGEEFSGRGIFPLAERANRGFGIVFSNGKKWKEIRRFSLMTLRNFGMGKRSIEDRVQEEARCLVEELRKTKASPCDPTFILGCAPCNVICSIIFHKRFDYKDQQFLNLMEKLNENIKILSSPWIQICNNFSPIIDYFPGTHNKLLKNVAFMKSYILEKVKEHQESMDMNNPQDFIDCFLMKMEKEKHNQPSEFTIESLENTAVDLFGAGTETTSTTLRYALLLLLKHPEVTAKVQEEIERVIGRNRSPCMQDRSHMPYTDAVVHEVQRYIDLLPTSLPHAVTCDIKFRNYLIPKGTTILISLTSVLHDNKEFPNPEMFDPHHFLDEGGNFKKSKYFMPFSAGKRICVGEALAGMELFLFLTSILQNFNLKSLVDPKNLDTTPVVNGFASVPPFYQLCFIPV
Sequence of Cytochrome P450 2E1 (P05181 whole entry): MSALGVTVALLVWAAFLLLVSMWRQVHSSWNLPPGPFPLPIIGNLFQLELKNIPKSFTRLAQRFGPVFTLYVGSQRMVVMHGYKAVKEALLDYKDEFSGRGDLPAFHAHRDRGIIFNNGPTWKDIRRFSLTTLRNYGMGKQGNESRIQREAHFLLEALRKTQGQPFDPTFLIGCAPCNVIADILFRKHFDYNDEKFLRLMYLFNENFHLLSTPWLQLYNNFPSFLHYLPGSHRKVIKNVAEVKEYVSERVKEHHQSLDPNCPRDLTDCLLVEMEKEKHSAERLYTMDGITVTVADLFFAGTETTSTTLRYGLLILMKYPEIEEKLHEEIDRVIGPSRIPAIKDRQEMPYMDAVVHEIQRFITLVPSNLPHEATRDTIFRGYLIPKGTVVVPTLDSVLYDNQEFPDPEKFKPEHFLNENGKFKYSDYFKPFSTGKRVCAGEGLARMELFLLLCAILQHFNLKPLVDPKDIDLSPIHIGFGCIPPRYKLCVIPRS
Sequence of Cytochrome P450 2D6 (P10635 whole entry): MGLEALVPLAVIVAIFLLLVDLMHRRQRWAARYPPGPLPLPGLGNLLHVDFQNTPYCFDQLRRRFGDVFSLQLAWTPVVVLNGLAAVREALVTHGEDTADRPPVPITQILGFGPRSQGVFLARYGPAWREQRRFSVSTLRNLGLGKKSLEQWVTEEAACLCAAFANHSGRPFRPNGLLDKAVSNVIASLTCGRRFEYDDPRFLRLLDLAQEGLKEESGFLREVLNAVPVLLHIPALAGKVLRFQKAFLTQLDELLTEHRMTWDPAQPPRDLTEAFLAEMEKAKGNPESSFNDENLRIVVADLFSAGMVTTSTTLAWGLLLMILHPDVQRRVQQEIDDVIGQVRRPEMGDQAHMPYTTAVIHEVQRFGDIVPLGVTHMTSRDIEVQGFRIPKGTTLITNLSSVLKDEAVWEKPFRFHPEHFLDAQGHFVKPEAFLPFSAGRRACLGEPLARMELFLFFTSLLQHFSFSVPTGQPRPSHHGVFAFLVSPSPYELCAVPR
Sequence of Cytochrome P450 2C19 (P33261 whole entry): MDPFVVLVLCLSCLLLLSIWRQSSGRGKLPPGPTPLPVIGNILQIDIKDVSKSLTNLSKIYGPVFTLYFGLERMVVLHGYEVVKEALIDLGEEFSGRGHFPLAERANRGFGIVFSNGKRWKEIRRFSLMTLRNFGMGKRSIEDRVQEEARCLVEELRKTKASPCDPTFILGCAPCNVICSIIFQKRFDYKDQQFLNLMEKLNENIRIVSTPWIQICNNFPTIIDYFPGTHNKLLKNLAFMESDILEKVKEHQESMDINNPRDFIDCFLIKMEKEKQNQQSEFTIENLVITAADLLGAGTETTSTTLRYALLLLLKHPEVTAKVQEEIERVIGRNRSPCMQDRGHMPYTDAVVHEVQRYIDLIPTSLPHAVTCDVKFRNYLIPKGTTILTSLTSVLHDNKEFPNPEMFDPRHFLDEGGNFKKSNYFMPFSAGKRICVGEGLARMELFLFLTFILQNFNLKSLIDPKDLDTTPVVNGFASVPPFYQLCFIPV

As to `CC(=O)O[C@H]1[C@H]2O[C@]23[C@@H]2CC[C@@H]4C[C@@H](O)C[C@H](O)[C@]4(C)[C@H]2CC[C@]3(C)[C@H]1c1ccc(=O)oc1`, the Drug metabolism entry was “metabolite_detected” in data set [1]; less than 0.01 pmol/min in [2]; less than 0.01 pmol/min in [3]; less than 0.01 pmol/min in [4]; “metabolite_detected” in [5]; “metabolite_detected” in data set [7]. Besides, the Drug metabolism in data set [8] and in [9] was less than 0.01 pmol/min in each case. The Retention_time in data set [6] stood at 7.35 min.

In general, Km refers to the concentration of substrate that gives half-maximal velocity. For orientation: Vmax means the rate approached at saturating substrate. For `CC(=O)O[C@H]1[C@H]2O[C@]23[C@@H]2CC[C@@H]4C[C@@H](O)CC[C@]4(C)[C@H]2CC[C@]3(C)[C@H]1c1ccc(=O)oc1` [CINOBUFAGIN], the Drug metabolism result in data set [10] is reported as “metabolite_detected”; in data set [11] it was “metabolite_not_detected”; in data set [13], “metabolite_detected”; in data set [14], “metabolite_detected”; in [15] it was “metabolite_detected”. Also, the Km in data set [12] amounted to 17.2 µM; in data set [18], 3.4 µM. In addition, the Vmax/Km in data set [16] is 129.4 µL/min/mg. Further, the Vmax in data set [17] was found to be 0.59 nmol/min/mg.

Consider `CC(=O)O[C@H]1[C@H]2O[C@]23[C@@H]2CC[C@]4(O)C[C@@H](O)CC[C@]4(C)[C@H]2CC[C@]3(C)[C@H]1c1ccc(=O)oc1` [CINOBUFOTALIN], for which the Drug metabolism result in [1] was “metabolite_detected”; in data set [2], less than 0.01 pmol/min; in [3] it was less than 0.01 pmol/min; in data set [4], less than 0.01 pmol/min; in data set [5], “metabolite_detected”; in data set [7] it was “metabolite_detected”. The Drug metabolism in data set [8] and in data set [9] was less than 0.01 pmol/min in each case. In data set [6], this compound came in with a Retention_time of 7.6 min.
